# In ChEMBL document CHEMBL2203158, “Fluorescent derivatives of AC-42 to probe bitopic orthosteric/allosteric binding mechanisms on muscarinic M1 receptors” (J Med Chem, 2012):
# Activity calls are given as the source filed them. The calls are words filed in the database; no cut-off is given here.
# Experiments:
# [1] = target: T1, Muscarinic acetylcholine receptor M1 (Homo sapiens, UniProt P11229); test: Partial agonist activity at EGFP-fused human M1 receptor N-terminal truncated at 17 residues expressed in HEK293 cells assessed as induction of calcium response by fluorescence assay; assay type: functional, cell-based
# T1 sequence (P11229 whole entry): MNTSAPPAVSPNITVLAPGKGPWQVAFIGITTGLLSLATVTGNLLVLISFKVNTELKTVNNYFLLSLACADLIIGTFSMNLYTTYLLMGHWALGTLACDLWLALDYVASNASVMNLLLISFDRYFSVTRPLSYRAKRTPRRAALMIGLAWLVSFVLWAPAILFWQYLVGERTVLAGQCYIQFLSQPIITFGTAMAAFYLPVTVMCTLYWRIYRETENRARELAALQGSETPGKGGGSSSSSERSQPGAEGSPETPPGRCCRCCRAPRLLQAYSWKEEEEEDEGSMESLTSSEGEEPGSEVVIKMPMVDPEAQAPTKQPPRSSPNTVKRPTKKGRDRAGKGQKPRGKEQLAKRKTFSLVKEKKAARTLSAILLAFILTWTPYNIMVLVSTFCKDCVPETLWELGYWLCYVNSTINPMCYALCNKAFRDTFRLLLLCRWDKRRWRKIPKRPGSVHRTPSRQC
# Method in brief: (§1)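 Stably transfected HEK293 cells (hygromycin-selected) were loaded with 5 μM Indo-1 AM for 45 min at 37 °C, then suspended at 10⁶ cells/mL in Hepes buffer with BSA. […] EC50 and Emax are mean ± SD of two determinations.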
# [2] = target: T2, Muscarinic acetylcholine receptor M1 (Homo sapiens) (UniProt P11229); settings: HEK293, 10 uM
# T2 sequence (whole entry): T1 sequence (P11229 whole entry)
# [3] = target: T1, Muscarinic acetylcholine receptor M1; test: Displacement of [3H]NMS from EGFP-fused human M1 receptor N-terminal truncated at 17 residues expressed in HEK293 cells after 22 hrs by liquid scintillation counting; assay type: cell-based
# [4] = target: T1, Muscarinic acetylcholine receptor M1; test: Partial agonist activity at EGFP-fused human full length M1 receptor expressed in HEK293 cells assessed as induction of calcium response by fluorescence assay; assay type: functional, cell-based; method in brief: as §1
# [5] = target: T2, Muscarinic acetylcholine receptor M1 (Homo sapiens); settings: HEK293, 200 nM
# [6] = target: T2, Muscarinic acetylcholine receptor M1 (Homo sapiens); settings: HEK293, 10 uM; remark: listed apart in the source
# [7] = target: T1, Muscarinic acetylcholine receptor M1; test: Partial agonist activity at human full length M1 receptor expressed in HEK293 cells assessed as induction of calcium response by fluorescence assay; assay type: functional, cell-based; method in brief: as §1
# [8] = target: T1, Muscarinic acetylcholine receptor M1; test: Partial agonist activity at EGFP-fused human M1 receptor N-terminal truncated at 11 residues expressed in HEK293 cells assessed as induction of calcium response by fluorescence assay; assay type: functional, cell-based; method in brief: as §1
# [9] = target: T1, Muscarinic acetylcholine receptor M1; assay type: cell-based, HEK293
# [10] = target: T2, Muscarinic acetylcholine receptor M1 (Homo sapiens); test: Allosteric modulation of EGFP-fused human M1 receptor N-terminal truncated at 17 residues expressed in HEK293 cells after 4 hrs by FRET assay in presence of para-LRB-AC42; assay type: cell-based
# Method in brief: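 EGFP emission was read at 510 nm with excitation at 470 nm. Specific signal was the difference from 20 μM atropine. Kx and α came from an allosteric model fit, with three or more independent runs done in duplicate.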
# [11] = target: T2, Muscarinic acetylcholine receptor M1 (Homo sapiens); test: Partial agonist activity at EGFP-fused human M1 receptor N-terminal truncated at 17 residues expressed in HEK293 cells assessed as inhibition of carbachol induced calcium response at […] by fluorescence assay; assay type: functional, cell-based
# [12] = target: T2, Muscarinic acetylcholine receptor M1 (Homo sapiens); settings: HEK293
# [13] = target: T2, Muscarinic acetylcholine receptor M1 (Homo sapiens); test: Partial agonist activity at EGFP-fused human M1 receptor N-terminal truncated at 17 residues expressed in HEK293 cells assessed as inhibition of carbachol induced calcium response at 1 uM by fluorescence assay relative to control; assay type: functional, cell-based
# [14] = target: T2, Muscarinic acetylcholine receptor M1 (Homo sapiens); test: (§2) Antagonist activity at EGFP-fused human M1 receptor N-terminal truncated at 17 residues expressed in HEK293 cells assessed as inhibition of carbachol induced calcium response by fluorescence assay; assay type: functional, cell-based
# [15] = target: T1, Muscarinic acetylcholine receptor M1; test: as §2; assay type: functional, cell-based
# [16] = target: Muscarinic acetylcholine receptor M3 (Homo sapiens) (UniProt P20309); test: Antagonist activity at human M3 receptor in HEK293 cells assessed as inhibition of 20 uM carbachol induced calcium response at 10 uM by fluorescence assay; assay type: functional, cell-based
# Method in brief: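 Nontransfected HEK cells (endogenous M3) loaded with 5 μM Indo-1 AM, 45 min, 37 °C, trypsin/EDTA harvested, suspended at 10⁶ cells/mL in Hepes buffer with 1 mg/mL BSA. Calcium read at 37 °C as 400 nm emission (338 nm excitation), peak normalized to 20 μM digitonin maximum.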
# [17] = target: T1, Muscarinic acetylcholine receptor M1; test: Displacement of [3H]NMS from EGFP-fused human M1 receptor N-terminal truncated at 17 residues expressed in HEK293 cells assessed as reduction of [3H]NMS dissociation rate after 22 hrs by liquid scintillation counting; assay type: cell-based
# [18] = target: T2, Muscarinic acetylcholine receptor M1 (Homo sapiens); test: Binding affinity to EGFP-fused human M1 receptor N-terminal truncated at 17 residues expressed in HEK293 cells assessed as maximal amplitude after 4 hrs by FRET assay; assay type: cell-based
# Method in brief: (§3)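 EGFP emission was read at 510 nm; specific binding is atropine-sensitive fluorescence extinction. Kd, maximal FRET amplitude and Ki/Kx/α come from Hill or competitive/allosteric fits, mean ± SE, n≥3.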
# [19] = target: T1, Muscarinic acetylcholine receptor M1; test: Binding affinity to EGFP-fused human M1 receptor N-terminal truncated at 17 residues expressed in HEK293 cells after 4 hrs by FRET assay; assay type: cell-based; method in brief: as §3
# Sequence of Muscarinic acetylcholine receptor M3 (Homo sapiens) (P20309 whole entry, looked up): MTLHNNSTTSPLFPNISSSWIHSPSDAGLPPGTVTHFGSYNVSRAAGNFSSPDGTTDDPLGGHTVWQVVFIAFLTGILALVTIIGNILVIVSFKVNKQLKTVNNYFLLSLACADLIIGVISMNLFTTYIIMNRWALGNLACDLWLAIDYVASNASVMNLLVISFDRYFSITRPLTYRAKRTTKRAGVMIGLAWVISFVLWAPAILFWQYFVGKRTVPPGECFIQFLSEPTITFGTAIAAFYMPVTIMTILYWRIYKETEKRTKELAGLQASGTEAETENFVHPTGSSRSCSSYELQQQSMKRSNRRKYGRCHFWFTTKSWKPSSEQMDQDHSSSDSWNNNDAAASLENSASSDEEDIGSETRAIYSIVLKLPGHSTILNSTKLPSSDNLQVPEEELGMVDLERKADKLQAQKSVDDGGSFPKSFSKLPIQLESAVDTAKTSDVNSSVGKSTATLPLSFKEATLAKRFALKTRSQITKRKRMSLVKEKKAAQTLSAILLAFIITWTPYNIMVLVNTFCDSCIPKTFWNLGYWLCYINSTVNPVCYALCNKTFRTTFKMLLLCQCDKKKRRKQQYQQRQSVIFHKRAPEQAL
smiles,measurement,setting,value
CCCCC1CCN(CCCC(=O)c2ccccc2C)CC1,EC50,[1],0.45 µM
same,inhibition,[2],inactive
same,Ki,[3],1.74 µM
same,EC50,[4],0.21 µM
same,inhibition,[5],inactive
same,inhibition,[6],inactive
same,EC50,[7],0.74 µM
same,EC50,[8],0.72 µM
same,Ki,[9],0.891 µM
C#C[C@]1(O)CC[C@H]2[C@@H]3CC[C@H]4Cc5nc6nc7ccccc7n6cc5C[C@]4(C)[C@H]3CC[C@@]21C,pKx,[10],5.03
CCN(CC)c1ccc2c(-c3ccc(S(=O)(=O)O)cc3S(=O)(=O)[O-])c3ccc(=[N+](CC)CC)cc-3oc2c1,Ki,[3],> 1000 µM
same,Activity,[11],inactive
COc1cc2c(cc1OC)[C@@]13CCN4CC5=CCO[C@H]6CC(=O)N2[C@H]1[C@H]6[C@H]5C[C@H]43 [BRUCINE],pKx,[12],4.59
same,Ki,[9],44.7 µM
Clc1ccc2c(c1)N=C(N1CCNCC1)c1ccccc1N2 [N-DESMETHYLCLOZAPINE],Ki,[3],0.0603 µM
same,pKx,[10],6.92
CCN(CC)c1ccc2c(-c3ccc(S(=O)(=O)[O-])cc3S(=O)(=O)NCCCCCC3CCN(CCCC(=O)c4ccccc4C)CC3)c3ccc(=[N+](CC)CC)cc-3oc2c1,Emax,[13],20%
Cc1ccccc1C(=O)CCCN1CCC(CCCCCN)CC1,Ki,[3],1.95 µM
same,inhibition,[14],Dose-dependent effect
same,IC50,[15],3.7 µM
same,inhibition,[16],inactive
same,Ki,[9],1.29 µM
CCN(CC)c1ccc2c(-c3ccc(S(=O)(=O)NCCCCCC4CCN(CCCC(=O)c5ccccc5C)CC4)cc3S(=O)(=O)[O-])c3ccc(=[N+](CC)CC)cc-3oc2c1,Ki,[3],1 µM
same,EC50,[17],25.1 µM
same,inhibition,[14],Dose-dependent effect
same,IC50,[15],0.3 µM
same,Activity,[18],26.5%
same,inhibition,[16],inactive
same,Kd,[19],0.794 µM
